Published values from different studies.
Each line is one published result; the experiments were not run side by side.
MCU: Calcium uniporter protein, mitochondrial (MCU, Homo sapiens, UniProt Q8NE86)
BACE1: Beta-secretase 1 (BACE1, Homo sapiens, UniProt P56817)
ELANE: Neutrophil elastase (ELANE, Homo sapiens, UniProt P08246)

Cl.Cl.N.N.N.N.N.N.N.N.[N-3].[Ru+4].[Ru+4]
IC50 (MCU; transporter uptake, inhibitor): 2.2 nM

COc1cc(OC)c2c(O)c3c(=O)cc(C)oc3cc2c1
IC50 (BACE1; enzyme activity, inhibitor, FRET): > 100000 nM

CC(C)C[C@H](NC(=O)[C@H](Cc1ccccc1)NC(=O)c1cnccn1)B(O)O
IC50 (ELANE; enzyme activity, inhibitor): > 33000 nM

Cc1ccc(-c2ncn(-c3ccc(Nc4nccc(-c5cccc(N6CCOCC6)c5)n4)cc3)n2)cn1
IC50 (Mitogen-activated protein kinase 8 (MAPK8, Homo sapiens, UniProt P45983); enzyme activity, inhibitor): 67 nM

COc1ccc2[nH]cc(CN3CCC(O)(c4ccc(SC)cc4)CC3)c2c1
IC50 (D(2) dopamine receptor (DRD2, Homo sapiens, UniProt P14416); ion current): 250 nM

N#Cc1nn(C(=O)C2CCCC2)c2ncccc12
IC50 (ELANE; enzyme activity, inhibitor, fluorescence): 160 nM

Brc1cc2c(N3CCNCC3)nccn2c1
IC50 (BACE1; enzyme activity, inhibitor, FRET; pH 5): 600000 nM

O=C(O)c1c(Cl)c(Cl)c(Cl)c(Cl)c1-c1c2cc(I)c(=O)c(I)c-2oc2c(I)c(O)c(I)cc12
IC50 (Delta-aminolevulinic acid dehydratase (Homo sapiens, UniProt P13716, C162A/K59N); enzyme activity, inhibitor, absorbance; pH 8): 6900 nM

CC(C)C[C@H](NC(=O)[C@H](Cc1ccccc1)NC(=O)[C@H](Cc1ccc(O)cc1)NC(=O)CNC(=O)[C@H](CCCCN)NC(=O)[C@H](CO)NC(=O)[C@H](CCC(N)=O)NC(=O)CNC(=O)[C@@H](NC(=O)[C@H](CO)NC(=O)[C@@H]1CCCN1C(=O)[C@H](CO)NC(=O)[C@H](CCC(N)=O)NC(=O)[C@H](Cc1ccc(O)cc1)NC(=O)[C@H](CCC(=O)O)NC(=O)[C@H](C)NC(=O)[C@H](CCCCN)NC(=O)[C@@H](N)Cc1ccccc1)C(C)C)C(=O)N[C@@H](Cc1ccccc1)C(=O)N[C@@H](CCCNC(=N)N)C(=O)N1CCC[C@H]1C(=O)N[C@@H](CCCNC(=N)N)C(=O)N[C@@H](CC(N)=O)C(N)=O
IC50 (Neuromedin-U receptor 2 (Mus musculus, UniProt Q8BZ39); ligand displacement, radioligand): 0.0302 nM

C1CNCN2CNCCNCN(CN1)CNCCNC2.[Co+3]
IC50 (MCU; transporter uptake, inhibitor): 131 nM

COc1ccc(C(=O)O)cc1S(=O)(=O)Nc1ccc(C(F)(F)F)cc1N1CCCCC1
IC50 (Endoplasmic reticulum aminopeptidase 2 (ERAP2, Homo sapiens, UniProt Q6P179, K392N); enzyme activity, inhibitor, fluorescence): 27000 nM
